# According to ChEMBL document CHEMBL4689842, “EUbOPEN Chemogenomics Library wave 1” (2021):
# System: U2OS
# Assay: Multiplex assay against U2OS
# Type: toxicity, cell-based
# Conditions: human
# Outline: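 Four dyes were applied at seeding to live cells: Hoechst33342, BioTracker Green Microtubule Cytoskeleton Dye, MitoTracker Red and Annexin V Alexa Fluor 680. Imaging after compound addition used a CQ1 microscope at 37°C and 5% CO2. CellPathfinder machine-learning gating then sorted cells into Hoechst high-intensity objects or normal cells, normal cells into healthy, pyknosed or fragmented nuclei, and pyknosed cells into mitotic or apoptotic, with tubulin, mitochondrial-mass and membrane-permeability phenotypes given as per cents of healthy-nucleus cells.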
# [1] = 12 h, 1 µM, compound concentration 1 uM, replicate 1
# [2] = 12 h, 1 µM, compound concentration 1 uM, replicate 2
# [3] = 12 h, 10 µM, compound concentration 10 uM, replicate 1
# [4] = 12 h, 10 µM, compound concentration 10 uM, replicate 2
# [5] = 24 h, 1 µM, compound concentration 1 uM, replicate 1
# [6] = 24 h, 1 µM, compound concentration 1 uM, replicate 2
# [7] = 24 h, 10 µM, compound concentration 10 uM, replicate 1
# [8] = 24 h, 10 µM, compound concentration 10 uM, replicate 2
# [9] = 48 h, 1 µM, compound concentration 1 uM, replicate 1
# [10] = 48 h, 1 µM, compound concentration 1 uM, replicate 2
# [11] = 48 h, 10 µM, compound concentration 10 uM, replicate 1
# [12] = 48 h, 10 µM, compound concentration 10 uM, replicate 2
structure (smiles),measurement,setting,value
Cc1cn(-c2cc(NC(=O)c3ccc(C)c(Nc4nccc(-c5cccnc5)n4)c3)cc(C(F)(F)F)c2)cn1 [NILOTINIB],Population Apoptotic (%),[1],46%
same,Population Fragmented Nuclei (%),[1],14%
same,Population Healthy Nuclei (%),[1],69%
same,Population Hoechst High Intensity Objects (%),[1],8%
same,Population Membrane Permeable-Phenotype (%),[1],10%
same,Population Mitochondria Different-Phenotype (%),[1],77%
same,Population Mitotic Cells (%),[1],53%
same,Population Normal (%),[1],91%
same,Population Pyknosed Nuclei (%),[1],16%
same,Population Tubulin-Different-Phenotype (%),[1],94%
same,Total Cell Count,[1],134
same,Population Apoptotic (%),[2],25%
same,Population Fragmented Nuclei (%),[2],1%
same,Population Healthy Nuclei (%),[2],86%
same,Population Membrane Permeable-Phenotype (%),[2],1%
same,Population Mitochondria Different-Phenotype (%),[2],18%
same,Population Mitotic Cells (%),[2],75%
same,Population Pyknosed Nuclei (%),[2],11%
same,Population Tubulin-Different-Phenotype (%),[2],10%
same,Total Cell Count,[2],66
same,Population Apoptotic (%),[3],86%
same,Population Fragmented Nuclei (%),[3],45%
same,Population Healthy Nuclei (%),[3],20%
same,Population Hoechst High Intensity Objects (%),[3],49%
same,Population Membrane Permeable-Phenotype (%),[3],30%
same,Population Mitochondria Different-Phenotype (%),[3],89%
same,Population Mitotic Cells (%),[3],13%
same,Population Normal (%),[3],50%
same,Population Pyknosed Nuclei (%),[3],33%
same,Population Tubulin-Different-Phenotype (%),[3],93%
same,Total Cell Count,[3],185
same,Population Apoptotic (%),[4],33%
same,Population Fragmented Nuclei (%),[4],18%
same,Population Healthy Nuclei (%),[4],72%
same,Population Hoechst High Intensity Objects (%),[4],7%
same,Population Membrane Permeable-Phenotype (%),[4],4%
same,Population Mitochondria Different-Phenotype (%),[4],61%
same,Population Mitotic Cells (%),[4],66%
same,Population Normal (%),[4],92%
same,Population Pyknosed Nuclei (%),[4],9%
same,Population Tubulin-Different-Phenotype (%),[4],63%
same,Total Cell Count,[4],73
same,Population Apoptotic (%),[5],55%
same,Population Fragmented Nuclei (%),[5],12%
same,Population Healthy Nuclei (%),[5],66%
same,Population Hoechst High Intensity Objects (%),[5],6%
same,Population Membrane Permeable-Phenotype (%),[5],14%
same,Population Mitochondria Different-Phenotype (%),[5],73%
same,Population Mitotic Cells (%),[5],44%
same,Population Normal (%),[5],93%
same,Population Pyknosed Nuclei (%),[5],20%
same,Population Tubulin-Different-Phenotype (%),[5],92%
same,Total Cell Count,[5],135
same,Population Apoptotic (%),[6],40%
same,Population Fragmented Nuclei (%),[6],14%
same,Population Healthy Nuclei (%),[6],79%
same,Population Hoechst High Intensity Objects (%),[6],5%
same,Population Membrane Permeable-Phenotype (%),[6],2%
same,Population Mitochondria Different-Phenotype (%),[6],20%
same,Population Mitotic Cells (%),[6],60%
same,Population Normal (%),[6],94%
same,Population Pyknosed Nuclei (%),[6],5%
same,Population Tubulin-Different-Phenotype (%),[6],12%
same,Total Cell Count,[6],67
same,Population Apoptotic (%),[7],85%
same,Population Fragmented Nuclei (%),[7],60%
same,Population Healthy Nuclei (%),[7],16%
same,Population Hoechst High Intensity Objects (%),[7],60%
same,Population Membrane Permeable-Phenotype (%),[7],29%
same,Population Mitochondria Different-Phenotype (%),[7],71%
same,Population Mitotic Cells (%),[7],14%
same,Population Normal (%),[7],39%
same,Population Pyknosed Nuclei (%),[7],23%
same,Population Tubulin-Different-Phenotype (%),[7],78%
same,Total Cell Count,[7],184
same,Population Apoptotic (%),[8],0%
same,Population Fragmented Nuclei (%),[8],12%
same,Population Healthy Nuclei (%),[8],83%
same,Population Hoechst High Intensity Objects (%),[8],2%
same,Population Membrane Permeable-Phenotype (%),[8],1%
same,Population Mitochondria Different-Phenotype (%),[8],42%
same,Population Mitotic Cells (%),[8],100%
same,Population Normal (%),[8],97%
same,Population Pyknosed Nuclei (%),[8],4%
same,Population Tubulin-Different-Phenotype (%),[8],30%
same,Total Cell Count,[8],93
same,Population Apoptotic (%),[9],65%
same,Population Fragmented Nuclei (%),[9],14%
same,Population Healthy Nuclei (%),[9],67%
same,Population Hoechst High Intensity Objects (%),[9],3%
same,Population Membrane Permeable-Phenotype (%),[9],16%
same,Population Mitochondria Different-Phenotype (%),[9],54%
same,Population Mitotic Cells (%),[9],34%
same,Population Normal (%),[9],96%
same,Population Pyknosed Nuclei (%),[9],17%
same,Population Tubulin-Different-Phenotype (%),[9],80%
same,Total Cell Count,[9],127
same,Population Apoptotic (%),[10],25%
same,Population Fragmented Nuclei (%),[10],4%
same,Population Healthy Nuclei (%),[10],92%
same,Population Hoechst High Intensity Objects (%),[10],5%
same,Population Membrane Permeable-Phenotype (%),[10],6%
same,Population Mitochondria Different-Phenotype (%),[10],18%
same,Population Mitotic Cells (%),[10],75%
same,Population Normal (%),[10],94%
same,Population Pyknosed Nuclei (%),[10],3%
same,Population Tubulin-Different-Phenotype (%),[10],24%
same,Total Cell Count,[10],64
same,Population Apoptotic (%),[11],85%
same,Population Fragmented Nuclei (%),[11],69%
same,Population Healthy Nuclei (%),[11],10%
same,Population Hoechst High Intensity Objects (%),[11],61%
same,Population Membrane Permeable-Phenotype (%),[11],24%
same,Population Mitochondria Different-Phenotype (%),[11],33%
same,Population Mitotic Cells (%),[11],15%
same,Population Normal (%),[11],38%
same,Population Pyknosed Nuclei (%),[11],19%
same,Population Tubulin-Different-Phenotype (%),[11],40%
same,Total Cell Count,[11],245
same,Population Apoptotic (%),[12],11%
same,Population Fragmented Nuclei (%),[12],15%
same,Population Healthy Nuclei (%),[12],75%
same,Population Hoechst High Intensity Objects (%),[12],4%
same,Population Membrane Permeable-Phenotype (%),[12],8%
same,Population Mitochondria Different-Phenotype (%),[12],20%
same,Population Mitotic Cells (%),[12],88%
same,Population Normal (%),[12],95%
same,Population Pyknosed Nuclei (%),[12],9%
same,Population Tubulin-Different-Phenotype (%),[12],25%
same,Total Cell Count,[12],132
